Data set [1] deals with T1, glucose-dependent insulinotropic receptor (Mesocricetus auratus, UniProt A0A1U8CD06).
T1 sequence (A0A1U8CD06 whole entry): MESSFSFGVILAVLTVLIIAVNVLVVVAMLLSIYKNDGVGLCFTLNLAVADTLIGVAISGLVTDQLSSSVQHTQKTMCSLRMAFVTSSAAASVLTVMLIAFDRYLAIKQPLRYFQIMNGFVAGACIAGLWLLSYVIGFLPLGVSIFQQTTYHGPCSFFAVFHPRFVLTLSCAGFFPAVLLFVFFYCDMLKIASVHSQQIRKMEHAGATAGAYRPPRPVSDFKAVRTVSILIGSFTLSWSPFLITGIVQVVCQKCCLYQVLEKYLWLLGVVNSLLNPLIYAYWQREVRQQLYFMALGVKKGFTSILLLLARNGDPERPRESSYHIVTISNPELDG
Put plainly: Agonist activity at GPR119 in glucose-induced golden hamster HIT-T15 cells assessed as increase in insulin secretion after 2 hrs by A1phaLISA. The class given is cell-based. Summed up: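 HIT-T15 hamster β-cells seeded 5×10^4 cells/well, next day pre-incubated 2 h in KRBH buffer (0.2% BSA). Then exposed to compounds in KRBH with 0.2% fatty acid free BSA and 10 mmol/L glucose for 2 h at 37 °C; secreted insulin in supernatant quantified by AlphaLISA. EC50 reported from n = 2.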

The test system of data set [2] is Rattus norvegicus. Put plainly: Antidiabetic activity in po dosed N-STZ 1.5 rat assessed as reduction in GHB level for 4 weeks. The class given is functional, organism-based. The note with it: dose 1-3 mg/kg. Summed up: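 Male N-STZ-1.5 rats kept under time-restricted feeding, treated for 4 weeks; GHb measured before and after treatment and expressed also as percentage change.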

A short description of data set [3]: Total clearance in rat at 0.1 mg/kg, iv by LC/MS/MS analysis. As to conditions: in vivo. Type of data set: ADME, organism-based. Summed up: (§1)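 Cassette intravenous dosing at 0.1 mg/kg to non-fasted animals. Plasma taken from blood samples, deproteinized and centrifuged, and compound levels in supernatant quantified by LC/MS/MS.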
For data set [4], the system named is Rattus norvegicus. Put plainly: Antidiabetic activity in N-STZ 1.5 rat assessed as reduction in glucose level at 1 mg/kg, po pre-treated for 60 mins followed by 1.5 g/kg glucose treatment and measured up to 120 mins by OGTT. Type of data set: functional, organism-based. The note with it: time min <=180. Summed up:
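Male N-STZ1.5 rats, 25–30 weeks old, fasted overnight, dosed orally with compound or 0.5% methylcellulose vehicle; 60 min later oral glucose load 1.5 g/kg. Tail-vein blood taken pre-dose, at 0, 10, 30, 60 and 120 min; plasma glucose by autoanalyzer, insulin by radioimmunoassay. AUC computed; mean ± SD, n = 6; one-tailed Williams' test.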

Data set [5] is described as follows: Intrinsic clearance in human liver microsomes at 1 uM measured after 15 to 30 mins in presence of NADPH generating system by LC/MS/MS analysis. Type of data set: ADME, Microsome. The note with it: time 15-30 min, read-out: CLH. Summed up:
(§2)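 Human or rat liver microsomes at 0.2 mg/mL protein in 50 mM potassium phosphate pH 7.4 with 1 µM compound; reaction started with NADPH-generating system (5 mM MgCl2, 5 mM glucose-6-phosphate, 0.5 mM β-NADP+, 1.5 units/mL G6PDH). Stopped with acetonitrile at 15 and 30 min, parent by LC/MS/MS; rate from concentration–time slope, expressed as µL/min/mg.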
In general terms: Liver microsomes are vesicles of endoplasmic reticulum, rich in cytochrome P450 enzymes.

Data set [6] deals with T2, Glucose-dependent insulinotropic receptor (Mus musculus, UniProt Q7TQP3).
T2 sequence (Q7TQP3 whole entry): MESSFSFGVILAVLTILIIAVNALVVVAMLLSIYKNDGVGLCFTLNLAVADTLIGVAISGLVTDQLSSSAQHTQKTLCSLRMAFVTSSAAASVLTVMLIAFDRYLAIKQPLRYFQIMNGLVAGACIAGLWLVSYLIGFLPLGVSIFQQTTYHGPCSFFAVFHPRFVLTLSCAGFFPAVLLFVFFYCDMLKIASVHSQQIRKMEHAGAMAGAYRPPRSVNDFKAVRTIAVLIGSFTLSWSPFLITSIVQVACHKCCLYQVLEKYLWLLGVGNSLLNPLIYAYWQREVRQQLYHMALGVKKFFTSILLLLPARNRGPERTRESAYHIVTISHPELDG
Put plainly: Agonist activity at GPR119 in glucose-induced mouse L cells assessed as induction of GLP-1 secretion after 2 hrs by ELISA. Summed up: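 GLUTag cells (murine L cell line) seeded at 1 × 10^4 cells/well on poly-L-lysine, switched to low-glucose DMEM overnight, washed with HBSS, then exposed to compounds in KRBH buffer with 0.2% fatty acid free BSA and 10 mmol/L glucose for 2 h at 37 °C. Active GLP-1 in supernatant by ELISA; EC50 from n = 2.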

Data set [7] is described as follows: Oral bioavailability in rat at 1 mg/kg by LC/MS/MS analysis. The class given is ADME, organism-based. As to conditions: in vivo. Summed up:
(§3)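 Cassette dosing, given by mouth at 1 mg/kg in 0.5% methylcellulose aqueous solution, with intravenous arm at 0.1 mg/kg, to non-fasted animals. Blood collected after dosing, plasma deproteinized and centrifuged, compound measured by LC/MS/MS.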

Data set [8] in a line: Intrinsic clearance in rat liver microsomes at 1 uM measured after 15 to 30 mins in presence of NADPH generating system by LC/MS/MS analysis. The class given is ADME, Microsome. As to conditions: time 15-30 min, read-out: CLH. Summed up: as §2
In data set [9] the target is T3, Glucose-dependent insulinotropic receptor (Rattus norvegicus, UniProt Q7TQN8).
T3 sequence (Q7TQN8 whole entry): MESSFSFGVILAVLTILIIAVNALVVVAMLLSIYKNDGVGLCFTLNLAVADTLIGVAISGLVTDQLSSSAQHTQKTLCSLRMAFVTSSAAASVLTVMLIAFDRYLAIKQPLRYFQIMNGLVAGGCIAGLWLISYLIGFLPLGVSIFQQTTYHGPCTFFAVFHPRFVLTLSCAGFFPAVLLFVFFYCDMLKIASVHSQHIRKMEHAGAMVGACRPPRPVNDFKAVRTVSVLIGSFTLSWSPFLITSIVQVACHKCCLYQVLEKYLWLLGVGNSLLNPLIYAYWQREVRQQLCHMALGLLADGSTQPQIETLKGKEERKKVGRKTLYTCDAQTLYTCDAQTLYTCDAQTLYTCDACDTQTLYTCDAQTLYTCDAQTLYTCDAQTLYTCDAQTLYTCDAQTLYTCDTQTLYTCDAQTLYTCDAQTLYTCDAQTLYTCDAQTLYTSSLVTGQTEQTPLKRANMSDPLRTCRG
Put plainly: Agonist activity at rat GPR119 expressed in CHO cells co-expressing cyclic AMP response element incubated for 2 hrs by steady-glo luciferase assay. Type of data set: cell-based. Summed up:
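Rat GPR119-expressing cells, cAMP-induced luciferase read with Steady-Glo after 2 h compound exposure in MEM α/HEPES/BSA buffer. Activity scaled between vehicle and a 10 µM reference agonist; EC50 mean of n = 2.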

A short description of data set [10]: MRT in rat at 1 mg/kg, po by LC/MS/MS analysis. Type of data set: ADME, organism-based. The note with it: in vivo. Summed up:
as §3

Data set [11] can be described thus: Volume of distribution at steady state in rat at 0.1 mg/kg, iv by LC/MS/MS analysis. The class given is ADME, organism-based. The note with it: in vivo, read-out: Vdss. Summed up:
as §1

Active and inactive are the calls of the source. The calls are words filed in the database; no cut-off is given here.

One may read the EC50 as the concentration that produces a half-maximal response. For orientation: clearance means a measure of how efficiently the substance is removed, as volume per time. A low value points to inefficient removal. As usually defined, the bioavailability is dose-corrected exposure relative to a reference, in per cent. Low values mean little systemic uptake, high ones much systemic uptake. What is called MRT is the average time that molecules of a dose stay in the body. In the case of `CC(C)c1noc(N2CCC(Oc3cc(N4CCc5cc(N6CCC[C@H](O)C6=O)ccc54)ncn3)CC2)n1`, the EC50 stood at 25 nM in data set [1], 19 nM in data set [6] and 120 nM in [9]. Moreover, the Activity entry in the data set with Rattus norvegicus [2] is “Dose-dependent effect”. The clearance in data set [3] was 2.47 mL/min/kg. Also, the result in the data set on Rattus norvegicus [4] was Active. Besides, the microsomal CLint at 1 µM was found to be 9 µL/min/mg in [5] and 1 µL/min/mg in [8]. Besides, the bioavailability in data set [7] worked out at 24%. Moreover, in [10], the mean residence time MRT stood at 3.8 h. In addition, the Vd in data set [11] came to 0.332 L/kg.
